ChEMBL document CHEMBL4138257, “Long-Lasting and Fast-Acting in Vivo Efficacious Antiplasmodial Azepanylcarbazole Amino Alcohol” (ACS Med Chem Lett, 2017)
In brackets after ≈: the same amount, converted by molar mass. Blank lines part the entries; values can stand above or below the molecule they belong to. Activity calls are given as the source filed them. The rule behind the calls is not given here.

Experiments:
[1] = Dissociation constant, pKa of the compound at pH 1.5; type: physicochemical
Plasmodium falciparum [2] = assay: Antiplasmodial activity against Plasmodium falciparum 3D7 infected in human erythrocytes engrafted in NOD-SCID IL-2Rgamma null mouse assessed as reduction in blood parasitemia administered as single dose via oral gavage […] by flow cytometry; type: functional; details: 3D7, po
In short: (§1)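 SCID mice engrafted with human erythrocytes, infected with P. falciparum 3D7; single oral dose of 1, 3, 10 or 30 mg·kg-1 given day 3 after infection. Parasitemia measured by flow cytometry, lower limit of quantification 0.01; vehicle group n=3; chloroquine positive control. ED90 and AUC_ED90 are taken as the reduction at day 7 after infection versus vehicle-treated mice.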

[3] = Stability in human hepatocytes assessed as parent compound remaining after 5 hrs; type: ADME, cell-based, Hepatocyte; details: read-out: Stability
In short: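 Human hepatocyte incubation extended to 5 h; parent remaining and metabolite formation assessed.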

[4] = Oral bioavailability in dog at 0.5 mg/kg measured for 14 days; type: ADME, organism-based, Canis lupus familiaris; details: in vivo
[5] = Intrinsic clearance in human microsomes assessed per mg protein; type: ADME, Microsome
[6] = Kinetic solubility of the compound in FeSSIF at pH 5 after 24 hrs by HPLC analysis; type: physicochemical; details: read-out: Kinetic_solubility
Plasmodium falciparum [7] = assay: Antiplasmodial activity against Plasmodium falciparum D6 infected in human erythrocytes after 72 hrs by [3H]-hypoxanthine incorporation assay; type: functional, organism-based
[8] = Ratio of EC50 for Plasmodium falciparum K1 infected in human erythrocytes to EC50 for Plasmodium falciparum NF54 infected in human erythrocytes; type: functional
[9] = Ratio of EC50 for Plasmodium falciparum V1/S infected in human erythrocytes to EC50 for Plasmodium falciparum NF54 infected in human erythrocytes; type: functional
[10] = Ratio of EC50 for Plasmodium falciparum HB3 infected in human erythrocytes to EC50 for Plasmodium falciparum NF54 infected in human erythrocytes; type: functional
[11] = Half life in CD1 mouse at 0.5 mg/kg, po measured for 14 days; type: ADME, organism-based; details: in vivo
In short: (§2)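 Single po administration, mouse dose 0.5 mg·kg-1; plasma concentrations followed to obtain Cmax time and half-life. Bioavailability derived against single iv dosing.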

[12] = Ratio of EC50 for Plasmodium falciparum D6 infected in human erythrocytes to EC50 for Plasmodium falciparum NF54 infected in human erythrocytes; type: functional
[13] = Intrinsic clearance in dog microsomes assessed per mg protein; type: ADME, Canis lupus familiaris, Microsome
Plasmodium falciparum [14] = assay: Antiplasmodial activity against Plasmodium falciparum 3D7A infected in red blood cells at 2 times EC90; type: functional, organism-based
[15] = Half life in dog at 0.5 mg/kg, po measured for 14 days; type: ADME, organism-based, Canis lupus familiaris; details: in vivo; in short: as §2
[16] = Clearance in CD1 mouse at 0.2 mg/kg, iv measured for 14 days; type: ADME, organism-based; details: in vivo
In short: (§3)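 Single iv administration, mouse dose 0.2 mg·kg-1. CL reported in L/h/kg and as % liver blood flow; Vss in L/kg.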

[17] = Cmax in NOD-SCID IL-2Rgamma null mouse at 10 mg/kg measured up to 5 days; type: ADME, organism-based; design: dose 10 mg/kg; details: in vivo
[18] = Ratio of drug uptake in human blood to plasma; type: ADME; details: blood and plasma
[19] = Efflux ratio of apparent permeability from basolateral to apical side over apical to basolateral side in human Caco2 cells at 20 uM after 4 hrs in presence of human plasma by LC-MS analysis; type: ADME, cell-based; details: Caco-2
In short: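 Caco-2 permeability was run with human plasma on both donor and acceptor sides to reduce non-specific binding. Apparent permeability (Papp, ×10^-6 cm/s) was corrected for the unbound concentration, and an efflux ratio was reported.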

Plasmodium falciparum [20] = assay: Ratio of EC90 for Plasmodium falciparum NF54 infected in human erythrocytes to EC50 for Plasmodium falciparum NF54 infected in human erythrocytes; type: functional
Plasmodium falciparum [21] = assay: Antiplasmodial activity against Plasmodium falciparum V1/S infected in human erythrocytes after 72 hrs by [3H]-hypoxanthine incorporation assay; type: functional, organism-based
[22] = Oral bioavailability in CD1 mouse at 0.5 mg/kg measured for 14 days; type: ADME, organism-based; details: in vivo; in short: as §2
[23] = Octanol-phosphate buffer partition co-efficient, log D of the compound at pH 7.4 after 1 hr by HPLC analysis; type: physicochemical
[24] = Kinetic solubility of the compound in PBS at pH 7.4 after 24 hrs by HPLC analysis; type: physicochemical; details: read-out: Kinetic_solubility
[25] = Fraction unbound in mouse plasma at 1000 ng/mL by LC-MS analysis; type: ADME, cell-free
[26] = Lipophilicity, log P of the compound; type: physicochemical; details: octanol/water
[27] = Fraction unbound in dog plasma at 1000 ng/mL by LC-MS analysis; type: ADME, cell-free, Canis lupus familiaris
[28] = Oral bioavailability in rat at 0.5 mg/kg measured for 14 days; type: ADME, organism-based; details: in vivo
[29] = Ratio of EC50 for Plasmodium falciparum FCB infected in human erythrocytes to EC50 for Plasmodium falciparum NF54 infected in human erythrocytes; type: functional
[30] = Apparent permeability of the compound in human Caco2 cells at 20 uM after 4 hrs in presence of human plasma by LC-MS analysis; type: ADME, cell-based; details: Caco-2
In short: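 Caco-2 permeability measured with human plasma in both donor and acceptor compartments to reduce non-specific binding. Papp corrected for the unbound concentration under these conditions; efflux ratio also reported.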

Plasmodium falciparum [31] = assay: Antiplasmodial activity against Plasmodium falciparum K1 infected in human erythrocytes after 72 hrs by [3H]-hypoxanthine incorporation assay; type: functional, organism-based
[32] = Fraction unbound in rat plasma at 1000 ng/mL by LC-MS analysis; type: ADME, cell-free
Plasmodium falciparum [33] = assay: Antiplasmodial activity against Plasmodium falciparum 3D7A infected in red blood cells assessed as log reduction in parasite viability at 3 times EC50 after 48 hrs by [3H]-hypoxanthine incorporation assay; type: functional
In short: (§4)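 In vitro parasite reduction ratio (PRR) assay on P. falciparum 3D7A-infected erythrocytes exposed to drug at 10× or 3× EC50. Viability of treated parasites was measured by limiting serial dilution followed by monitoring of re-growth. Killing was expressed as log-unit reduction in viable parasites after 48 h.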

Plasmodium falciparum [34] = assay: Antiplasmodial activity against Plasmodium falciparum 7G8 infected in human erythrocytes after 72 hrs by [3H]-hypoxanthine incorporation assay; type: functional, organism-based
Plasmodium falciparum [35] = assay: Antiplasmodial activity against Plasmodium falciparum 3D7A infected in red blood cells assessed as log reduction in parasite viability at 10 times EC50 after 48 hrs by [3H]-hypoxanthine incorporation assay; type: functional; in short: as §4
Plasmodium falciparum [36] = assay: Antiplasmodial activity against Plasmodium falciparum 3D7 infected in human erythrocytes engrafted in NOD-SCID IL-2Rgamma null mouse assessed as reduction in blood parasitemia at 10 to 30 mg/kg, po administered as single dose via gavage measured on day 4 post treatment by flow cytometry; type: functional, organism-based
In short: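 Human-erythrocyte-engrafted SCID mice infected with P. falciparum 3D7 received one oral dose (1, 3, 10 or 30 mg·kg-1) on day 3 post-infection. Parasitemia was followed by flow cytometry, with a quantification limit of 0.01; vehicle controls n=3.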

[37] = Intrinsic clearance in monkey microsomes assessed per mg protein; type: ADME, Macaca mulatta, Microsome; details: rhesus monkey
[38] = Fraction unbound in human plasma at 1000 ng/mL by LC-MS analysis; type: ADME, cell-free
[39] = Intrinsic clearance in rat microsomes assessed per mg protein; type: ADME, Microsome
Plasmodium falciparum [40] = assay: Antiplasmodial activity against Plasmodium falciparum Dd2 infected in human erythrocytes after 72 hrs by [3H]-hypoxanthine incorporation assay; type: functional, organism-based
[41] = Intrinsic clearance in mouse microsomes assessed per mg protein; type: ADME, Microsome
[42] = Volume of distribution at steady state in CD1 mouse at 0.2 mg/kg, iv measured for 14 days; type: ADME, organism-based; details: in vivo, read-out: Vdss; in short: as §3
[43] = Ratio of EC50 for Plasmodium falciparum Dd2 infected in human erythrocytes to EC50 for Plasmodium falciparum NF54 infected in human erythrocytes; type: functional
Plasmodium falciparum [44] = assay: Antiplasmodial activity against Plasmodium falciparum 3D7 infected in human erythrocytes engrafted in NOD-SCID IL-2Rgamma null mouse assessed as reduction in peripheral blood parasitemia administered as single dose via oral gavage measured on […] by flow cytometry; type: functional, organism-based; in short: as §1
Plasmodium falciparum [45] = assay: Antiplasmodial activity against Plasmodium falciparum HB3 infected in human erythrocytes after 72 hrs by [3H]-hypoxanthine incorporation assay; type: functional, organism-based
[46] = Protein binding in brain (unknown origin); type: ADME, tissue-based; details: read-out: PB
[47] = Clearance in dog at 0.2 mg/kg, iv measured for 14 days; type: ADME, organism-based, Canis lupus familiaris; details: in vivo; in short: as §3
[48] = Half life in rat at 0.5 mg/kg, po measured for 14 days; type: ADME, organism-based; details: in vivo
[49] = target: Voltage-gated inwardly rectifying potassium channel KCNH2 (Homo sapiens, UniProt Q12809); assay: Inhibition of human ERG
Chain of Voltage-gated inwardly rectifying potassium channel KCNH2 (Q12809 whole entry): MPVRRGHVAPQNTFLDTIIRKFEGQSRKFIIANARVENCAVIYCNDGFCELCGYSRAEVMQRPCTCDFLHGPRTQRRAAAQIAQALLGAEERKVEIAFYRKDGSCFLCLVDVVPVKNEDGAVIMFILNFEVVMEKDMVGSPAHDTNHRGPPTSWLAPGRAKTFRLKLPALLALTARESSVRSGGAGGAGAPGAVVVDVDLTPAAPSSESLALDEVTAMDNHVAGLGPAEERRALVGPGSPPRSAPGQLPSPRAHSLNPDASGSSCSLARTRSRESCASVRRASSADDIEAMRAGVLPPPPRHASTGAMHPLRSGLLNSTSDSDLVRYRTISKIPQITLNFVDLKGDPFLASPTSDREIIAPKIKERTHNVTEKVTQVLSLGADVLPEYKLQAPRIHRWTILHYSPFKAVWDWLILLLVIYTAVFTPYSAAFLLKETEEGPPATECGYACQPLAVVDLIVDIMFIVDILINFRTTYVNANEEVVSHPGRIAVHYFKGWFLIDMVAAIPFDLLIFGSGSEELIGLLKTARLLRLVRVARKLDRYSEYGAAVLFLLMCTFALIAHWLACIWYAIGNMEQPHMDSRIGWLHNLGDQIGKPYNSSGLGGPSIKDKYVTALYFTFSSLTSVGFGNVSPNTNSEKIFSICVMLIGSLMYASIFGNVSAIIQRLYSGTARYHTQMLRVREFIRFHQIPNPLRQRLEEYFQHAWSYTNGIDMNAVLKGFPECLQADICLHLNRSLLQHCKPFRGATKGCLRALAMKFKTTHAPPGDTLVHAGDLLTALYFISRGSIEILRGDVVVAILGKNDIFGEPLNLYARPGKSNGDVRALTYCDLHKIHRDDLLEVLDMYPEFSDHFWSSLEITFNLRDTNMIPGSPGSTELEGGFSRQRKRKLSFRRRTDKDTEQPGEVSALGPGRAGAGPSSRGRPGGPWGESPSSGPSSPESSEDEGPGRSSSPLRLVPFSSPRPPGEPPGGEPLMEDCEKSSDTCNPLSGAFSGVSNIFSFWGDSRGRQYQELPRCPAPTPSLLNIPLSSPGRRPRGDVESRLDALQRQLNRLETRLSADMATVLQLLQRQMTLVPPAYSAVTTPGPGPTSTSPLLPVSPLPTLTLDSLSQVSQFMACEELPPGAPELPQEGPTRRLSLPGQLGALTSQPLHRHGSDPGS

Plasmodium falciparum [50] = assay: Antiplasmodial activity against schizont stage of Plasmodium falciparum 3D7A infected in red blood cells assessed as reduction in parasite viability at 3 to 10 times EC50 after 48 hrs by [3H]-hypoxanthine incorporation assay relative to ring stage; type: functional
[51] = Ratio of EC50 for Plasmodium falciparum TM90C2B infected in human erythrocytes to EC50 for Plasmodium falciparum NF54 infected in human erythrocytes; type: functional
Plasmodium falciparum [52] = assay: Antiplasmodial activity against Plasmodium falciparum TM90C2B infected in human erythrocytes after 72 hrs by [3H]-hypoxanthine incorporation assay; type: functional, organism-based
[53] = Ratio of drug uptake in mouse blood to plasma; type: ADME; details: blood and plasma
[54] = Kinetic solubility of the compound in FaSSIF at pH 6.5 after 24 hrs by HPLC analysis; type: physicochemical; details: read-out: Kinetic_solubility
Plasmodium falciparum [55] = assay: Antiplasmodial activity against Plasmodium falciparum FCB infected in human erythrocytes after 72 hrs by [3H]-hypoxanthine incorporation assay; type: functional, organism-based
Plasmodium falciparum [56] = assay: Antiplasmodial activity against Plasmodium falciparum NF54 infected in human erythrocytes after 72 hrs by [3H]-hypoxanthine incorporation assay; type: functional, organism-based
[57] = Ratio of EC50 for Plasmodium falciparum 7G8 infected in human erythrocytes to EC50 for Plasmodium falciparum NF54 infected in human erythrocytes; type: functional
[58] = Tmax in CD1 mouse at 0.5 mg/kg, po measured for 14 days; type: ADME, organism-based; details: in vivo; in short: as §2

pKa [1]: 8.05
Structure (SMILES): C1CCCNCC1 [AZEPANE]

Structure (SMILES): CCN(CC)CCCC(C)Nc1ccnc2cc(Cl)ccc12 (stereo unspecified) [CHLOROQUINE]
ED50 (Plasmodium falciparum [2]): 2.8 mg/kg

remaining at 5 h [3]: 96% | bioavailability [4]: 100% | microsomal CLint [5]: < 10 µL/min/mg | solubility kinetic at 24 h [6]: 83.5 µg/mL (≈ 201 µM) | EC50 (Plasmodium falciparum [7]): 3.4 nM | pKa [1]: 8.05 | half-life [11]: 86 h | microsomal CLint [13]: < 10 µL/min/mg | half-life [15]: 69 h | clearance [16]: 2.6 mL/min/kg | Cmax [17]: 1000 nM | blood plasma ratio [18]: 1.5 | efflux ratio at 4 h, 20 µM [19]: 0.8 | EC50 (Plasmodium falciparum [21]): 1.3 nM | bioavailability [22]: 97% | logD at 1 h [23]: 4.1 | solubility kinetic at 24 h [24]: 1.5 µg/mL (≈ 3.6 µM) | fraction unbound at 1000 ng/mL [25]: 0.026 | logP [26]: 4.6 | fraction unbound at 1000 ng/mL [27]: 0.013 | bioavailability [28]: 72% | Papp at 4 h, 20 µM [30]: 120 ×10⁻⁶ cm/s | EC50 (Plasmodium falciparum [31]): 0.7 nM | fraction unbound at 1000 ng/mL [32]: 0.025 | EC50 (Plasmodium falciparum [34]): 0.4 nM | microsomal CLint [37]: < 10 µL/min/mg | fraction unbound at 1000 ng/mL [38]: 0.035 | microsomal CLint [39]: < 10 µL/min/mg | EC50 (Plasmodium falciparum [40]): 3.2 nM | microsomal CLint [41]: < 10 µL/min/mg | Vd [42]: 10 L/kg | EC50 (Plasmodium falciparum [45]): 2.1 nM | fraction unbound [46]: < 0.001 | clearance [47]: 2.98 mL/min/kg | half-life [48]: 160 h | EC50 (Plasmodium falciparum [52]): 3 nM | blood plasma ratio [53]: 1.6 | solubility kinetic at 24 h [54]: 10 µg/mL (≈ 24 µM) | EC50 (Plasmodium falciparum [55]): 3 nM | EC50 (Plasmodium falciparum [56]; Plasmodium falciparum, NF54): 2.4 nM | Tmax [58]: 6 h
Structure (SMILES): O[C@H]1CNCCC[C@@H]1n1c2ccc(C(F)(F)F)cc2c2cc(C(F)(F)F)ccc21
ED90 (Plasmodium falciparum [2]): 3.6 mg/kg | Ratio EC50 [8]: 0.3 | Ratio EC50 [9]: 0.5 | Ratio EC50 [10]: 0.9 | Ratio EC50 [12]: 1.4 | Activity (Plasmodium falciparum [14]): Active | fold change (FC) (Plasmodium falciparum [20]): 2 | Ratio EC50 [29]: 1.3 | FC (Plasmodium falciparum [33]): 4.5 | FC (Plasmodium falciparum [35]): 4.8 | Activity (Plasmodium falciparum [36]): Active | Ratio EC50 [43]: 1.3 | AUCED90 (Plasmodium falciparum [44]): 2.2 µg.hr/ml/day | IC50 [49]: 1180 nM | fold change (FC) (Plasmodium falciparum [50]): 2 | Ratio EC50 [51]: 1.2 | fEC50 (Plasmodium falciparum [56]): 0.17 nM | Ratio EC50 [57]: 0.2
